Reference: paper PMC4727981 (Archives of biochemistry and biophysics, 2015)
Values joined by “and” are separate entries in the source; they are usually repeats but may differ in a detail not shown here. Equal values may be shown once. Read-outs that look alike come from different tables or passages of the source.

Legend:
recombinant PON1^R192 = recombinant PON1^R192 ref 30; cited from earlier work
human CES1 = target: T1, human CES1 (Homo sapiens, UniProt P23141); type: biochemical; conditions: for kinact/Ki (bimolecular rate constant): linear fit
T1 sequence (P23141 18-566 isoform P23141-3 limits assumed): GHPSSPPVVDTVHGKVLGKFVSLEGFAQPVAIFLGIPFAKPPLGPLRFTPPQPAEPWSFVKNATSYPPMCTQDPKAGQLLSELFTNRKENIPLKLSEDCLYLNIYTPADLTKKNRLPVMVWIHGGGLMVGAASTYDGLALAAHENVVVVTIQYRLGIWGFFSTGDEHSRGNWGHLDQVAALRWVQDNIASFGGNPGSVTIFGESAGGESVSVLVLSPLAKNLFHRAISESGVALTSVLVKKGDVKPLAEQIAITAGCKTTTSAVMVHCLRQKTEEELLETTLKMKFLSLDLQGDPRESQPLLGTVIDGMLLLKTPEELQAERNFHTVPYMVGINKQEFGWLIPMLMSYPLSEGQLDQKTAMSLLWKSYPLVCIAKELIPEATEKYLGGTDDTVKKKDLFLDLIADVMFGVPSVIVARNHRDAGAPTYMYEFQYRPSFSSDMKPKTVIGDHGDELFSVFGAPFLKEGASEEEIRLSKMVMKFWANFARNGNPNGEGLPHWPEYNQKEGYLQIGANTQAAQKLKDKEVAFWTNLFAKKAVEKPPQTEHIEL
Procedure, shortened: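 Oxon at various concentrations plus 4-MUBA (250 μM) prewarmed 5 min at 37°C. Lysate (0.1 mg/ml final) then starts the reaction. 4-Methylumbelliferone fluorescence ([…]) is followed 45 min, with the mock-lysate signal subtracted. Curves are fit to a single exponential without reactivation to give kobs per concentration. Ki′ is substrate-corrected (Km 227 μM).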

[1] = tested on: KIAA1363 in mouse brain membranes; conditions: 1 nM [3H]-CPO, cited from earlier work
recombinant PON1^Q192 = recombinant PON1^Q192 ref 30; cited from earlier work
recombinant CES1 = recombinant CES1 ref 7; cited from earlier work
human KIAA1363 [2] = target: T2, human KIAA1363 (Homo sapiens, UniProt Q6PIU2); type: biochemical; conditions: for kreact (calculated reactivation rate constant): calculated with Eqn. 7 / kinact ratio
T2 sequence (Q6PIU2 1-416 isoform Q6PIU2-2): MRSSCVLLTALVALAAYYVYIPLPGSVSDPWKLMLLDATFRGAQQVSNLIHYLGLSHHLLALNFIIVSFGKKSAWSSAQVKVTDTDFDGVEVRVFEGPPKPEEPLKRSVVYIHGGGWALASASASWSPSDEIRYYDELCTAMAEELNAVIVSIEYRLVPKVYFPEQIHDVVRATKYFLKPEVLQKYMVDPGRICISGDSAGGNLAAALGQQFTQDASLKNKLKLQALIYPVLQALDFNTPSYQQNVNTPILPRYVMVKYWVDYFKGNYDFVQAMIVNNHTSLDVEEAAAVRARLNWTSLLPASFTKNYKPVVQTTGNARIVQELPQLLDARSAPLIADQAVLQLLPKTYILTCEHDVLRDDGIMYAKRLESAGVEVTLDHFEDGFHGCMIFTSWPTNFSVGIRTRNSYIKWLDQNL

human KIAA1363 [3] = target: T2, human KIAA1363; experiment: Reactivation of oxon-inhibited KIAA1363 activity after 100-fold dilution; type: biochemical; conditions: CPO 1 μM 15 min, diluted 100-fold, up to 60 min at 37°C
Procedure, shortened: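 KIAA1363-transfected COS-7 lysate (1 mg/ml protein, 50 mM Tris-HCl pH 7.4) preincubated 15 min at 37°C with 1 μM oxon in ethanol (2% v/v), or ethanol alone as control. Reactions are diluted 1:100 in the same buffer and incubated 60 min at 37°C. Aliquots are taken every 10 min to assay residual 4-MUBA hydrolysis by fluorescence.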

[4] = tested on: KIAA1363 in mouse brain membranes; conditions: cited from earlier work
human KIAA1363 [5] = target: T2, human KIAA1363; type: biochemical; conditions: data not shown
[6] = means of 2–4 independent experiments

## CCOP(=O)(OCC)Oc1nc(Cl)c(Cl)cc1Cl [CPO, O,O′-Diethyl 3,5,6-trichloro-2-pyridyl phosphate]
Recombinant PON1^R192
  catalytic efficiency for hydrolysis of CPO: 150000 M⁻¹ s⁻¹
Human CES1
  kinact/Ki (bimolecular rate constant): 6.7(±4.2) × 10^6 s^−1M^−1
Human CES1; representative graph Fig. 6B, assuming Ki ≫ [I]
  kinact/Ki: 2.5 × 10^6 s^−1M^−1
[1]; 5 min ref 10
  added CPO covalently bound to KIAA1363: 48 mol %
  added CPO present as diethylphosphoryl (non-aged) adduct: 44 mol %
  added CPO present as monoethylphosphoryl (aged) adduct: 4 mol %
[1]; 60 min ref 10
  CPO completely hydrolyzed to trichloropyridinol and diethylphosphate: 75 mol %
  added CPO as covalent phosphoryl adduct on KIAA1363: 25 mol %
  added CPO present as diethylphosphoryl adduct: 13 mol %
  added CPO present as monoethylphosphoryl adduct: 12 mol %
Recombinant PON1^Q192
  catalytic efficiency for hydrolysis of CPO: 90000 M⁻¹ s⁻¹
Recombinant CES1
  kinact/Ki: ~ 10^7 s^−1M^−1
Human KIAA1363 [2]
  corrected kinact/Ki, fold higher than for PO: ~ 10 fold
  kinact/Ki (corrected bimolecular rate constant): 4.4(±0.4) × 10^6 s^−1M^−1
  ratio kinact/kreact (phosphorylation/dephosphorylation): 16
  kreact (calculated reactivation rate constant): 0.0004 s⁻¹ and 0.00043 ± 0.00019 s⁻¹
Human KIAA1363 [2]; [6]
  kinact: 0.0069 ± 0.0007 s⁻¹
Human KIAA1363 [2]; representative graph Fig. 6A
  kinact: 0.0062 s⁻¹
Human KIAA1363 [3]
  kreact determined by dilution approach: 0.00038 s⁻¹
[4]; 1 nM CPO, 60 min ref 9
  hydrolysis (turnover) of CPO by KIAA1363: 100%
[4]; 60 min incubation ref 9
  hydrolysis of CPO by KIAA1363: hydrolyzed completely
[4]; 60 min incubation ref 10
  hydrolysis of 1 nM [3H]-CPO by brain membranes from wildtype mice: completely hydrolyzed

## CCCCCCCC/C=C\CCCCCCCC(=O)Oc1ccc2c(C)cc(=O)oc2c1 [4-methylumbelliferyl oleate]
Human KIAA1363 [5]
  hydrolysis by KIAA1363: could not detect any activity

## CCOP(=O)(OCC)Oc1ccc([N+](=O)[O-])cc1 [PO, O,O′-diethyl p-nitrophenyl phosphate]
Human CES1
  kinact/Ki (bimolecular rate constant): 1.5 × 10^6 s^−1M^−1
Human KIAA1363 [2]
  kinact, fold lower than kinact for CPO: 7.5 fold
  kinact/Ki (corrected bimolecular rate constant): 0.4 × 10^6 s^−1M^−1
  ratio kinact/kreact (phosphorylation/dephosphorylation): 3.4
  kreact (calculated reactivation rate constant): 0.0003 s⁻¹
Human KIAA1363 [2]; [6]
  kinact: 0.00092 s⁻¹

## CCCCCCCC/C=C\CCCCCCCC(=O)O[C@H]1CC[C@@]2(C)C(=CC[C@H]3[C@@H]4CC[C@H]([C@H](C)CCCC(C)C)[C@@]4(C)CC[C@@H]32)C1 [cholesteryl oleate]
Human KIAA1363 [5]
  hydrolysis by KIAA1363: could not detect any activity
